TPT1 inhibitor = C. albicans TPT1 enzyme inhibition; recombinant caTPT1, FP RNA substrate dephosphorylation; inhibition, % at 5 µM; actives 0.81% (n = 300,000);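 active means inhibition above the mean of all tested compounds plus 3 SD, set per screening campaign, cut at about 24% in these data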
HNF4A DNA FP = change in binding of human HNF4 alpha to DNA | P41235 | HNF4a-FITC DNA binding, fluorescence polarization, 1 h | activity change, % at 10 µM | actives 0.3% (n = 360,000) | AID 1224865; in the data active means activity change above about 30%, passing the limit was not always enough
Rpn11 inh = blocks the human proteasome subunit Rpn11; human 26S proteasome, Ub4-pepOG fluorescence polarization; 20S core pre-blocked with epoxomicin; actives 0.59% (n = 360,000); O00487; calls only at 20 µM;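 active means inhibition at 20 µM, scaled to each plate's controls, above about 33%, limit read from the data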
Target sequence (O00487 whole entry, looked up): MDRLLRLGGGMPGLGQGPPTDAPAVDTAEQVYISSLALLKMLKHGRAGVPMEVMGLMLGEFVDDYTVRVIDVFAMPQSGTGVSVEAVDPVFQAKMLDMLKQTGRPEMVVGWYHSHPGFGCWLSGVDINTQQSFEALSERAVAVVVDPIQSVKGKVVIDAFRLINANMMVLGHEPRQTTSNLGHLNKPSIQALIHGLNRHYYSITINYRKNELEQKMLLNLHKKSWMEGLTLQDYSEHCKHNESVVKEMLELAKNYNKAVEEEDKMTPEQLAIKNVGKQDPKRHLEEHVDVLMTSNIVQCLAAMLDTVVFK
CSN inh = CSN deneddylation inhibition | AID 651999 | Q92905 | Purified CSN, SCF-Nedd8-OG deneddylation, fluorescence polarization | inhibition, % at 12.5 µM | actives 0.38% (n = 360,000);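 active means pattern-corrected inhibition above about 35%, with an unprinted fluorescence ratio check between 0.5 and 1.5, limit read from the data, passing the limit was not always enough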
Target sequence (Q92905 whole entry, looked up, one chain of several): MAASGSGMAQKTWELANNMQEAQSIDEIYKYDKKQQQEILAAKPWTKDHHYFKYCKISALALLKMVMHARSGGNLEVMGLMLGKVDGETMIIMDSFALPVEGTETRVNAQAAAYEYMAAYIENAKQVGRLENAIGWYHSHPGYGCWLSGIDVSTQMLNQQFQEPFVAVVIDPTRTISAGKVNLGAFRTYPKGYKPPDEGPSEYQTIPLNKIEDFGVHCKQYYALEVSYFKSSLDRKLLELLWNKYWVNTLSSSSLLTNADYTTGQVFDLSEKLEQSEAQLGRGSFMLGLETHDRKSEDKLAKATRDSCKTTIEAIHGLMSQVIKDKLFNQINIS
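Assay system: Purified human Csn5 enzyme expressed in HEK293T cells | Amount: Enzyme 0.24 nM | Measured by: Fluorescence polarization readout | Medium: Tris/NaCl/DTT buffer, pH 7.5 | Compound dosing: One concentration, 12.5 µM, 0.25% DMSO | Times: 90 min incubation of compound, enzyme and substrate at room temperature | Control set: no-enzyme wells high, enzyme-with-substrate wells low | Read-out: % inhibition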
Rpn11 inh conf = Rpn11 inhibition confirmation, single concentration; shares compounds with Rpn11 inh; purified human 26S proteasome, Ub4-pepOG fluorescence polarization; proteasome pretreated with epoxomicin; inhibition, % at 20 µM; actives 29% (n = 1,900)
MMP-2 inh = blocks human MMP-2, flagging nonselective RPN11 hits; shares compounds with Rpn11 inh; recombinant MMP-2, FRET peptide cleavage fluorescence; inhibition, % at 20 µM; actives 4% (n = 1,900); AID 602330;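 further: human MMP-2 activated beforehand with APMA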
Thrombin FP = counter-screen for RPN11 inhibitors: inhibition of bovine thrombin. shares compounds with Rpn11 inh. bovine thrombin cleavage of Ub4-pepOG, fluorescence polarization. inhibition, % at 20 µM. actives 13% (n = 1,900). AID 602333;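 active means mean inhibition at least 40% at 20 µM, or signal 3 deviations below plate average, so some actives read negative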
Each line names hits and unclear results; the compound was inactive in the other large screens (follow-up assays come after a bar, where shown). Most compounds without a hit are left out; they make up all but 1.5% or so of the library. Unless noted, no stated cut-off is given here; in the data, active means inhibition above about 40%; inactive means the rest.

O=C(Nc1ccccc1-c1nnc(SCc2ccccc2)o1)c1ccccc1	none
O=[N+]([O-])c1cccc(-c2ccc(/C=N/Nc3nc(N4CCCCC4)nc(N4CCCCC4)n3)o2)c1	none
N=c1c(S(=O)(=O)c2ccccc2)cc2c(=O)n3ccccc3nc2n1C1CCCC1	Rpn11 inh active | Rpn11 inh conf inactive | MMP-2 inh inactive | Thrombin FP inactive
CCOC(=O)c1sc(N2C(=O)C(O)=C(C(=O)c3ccco3)C2c2cccc(Cl)c2)nc1C (centres undefined)	Rpn11 inh active | Rpn11 inh conf inactive | MMP-2 inh inactive | Thrombin FP inactive
O=C(N1CCc2cc(S(=O)(=O)NC[C@H]3O[C@@H](n4ccc(=O)[nH]c4=O)[C@H](O)[C@@H]3O)ccc2C1)C(F)(F)F	none (no result: TPT1 inhibitor)
CN(C(=O)COc1ccc2c(-c3ccccc3)cc(=O)oc2c1)C1CCS(=O)(=O)C1 (centres undefined)	Rpn11 inh active | Rpn11 inh conf inactive | MMP-2 inh inactive | Thrombin FP inactive
[N-]=[N+]=NC1CC(CO)OC1n1ccc(=O)[nH]c1=O (centres undefined)	none
COc1cccc(N/C=C/C(=O)c2ccc(OC)c(OC)c2)c1	none
Cc1ccccc1Sc1ccc(N)cn1	HNF4A DNA FP 71.6, Rpn11 inh active | Rpn11 inh conf inactive | MMP-2 inh inactive | Thrombin FP inactive
O=C(Cn1nnc(-c2ccccc2)n1)N=Nc1c(O)[nH]c2ccccc12	Rpn11 inh active | Rpn11 inh conf inactive | MMP-2 inh inactive | Thrombin FP inactive
O=C1/C(=C/c2ccc(O)c([N+](=O)[O-])c2)SC(=S)N1Cc1ccccc1	none
O=C(CCNC(=O)c1ccccc1)N=Nc1c(O)[nH]c2ccccc12	none (no result: HNF4A DNA FP, Rpn11 inh, CSN inh)
C[C@@H]1CN([C@H](C)CO)S(=O)(=O)c2ccc(Br)cc2O[C@H]1CN(C)C(=O)C1CCCCC1	none (no result: TPT1 inhibitor)
COc1ccc(-n2nc(C(=O)NCC(=O)Nc3ccccn3)c3ccccc3c2=O)cc1Cl	Rpn11 inh active (no result: TPT1 inhibitor) | Rpn11 inh conf inactive | MMP-2 inh inactive | Thrombin FP inactive
CN(C)/C=C1\C(=O)ON=C1c1ccccc1	none
CCOc1ccc(NC(=O)CN(C)C(=O)C2CC(=O)N(Cc3ccco3)C2)cc1OCC (centres undefined)	none (no result: TPT1 inhibitor)
CCOC(=O)C1CCCN(Cc2nc3ccc([N+](=O)[O-])cc3c(=O)n2-c2ccc(OC)cc2OC)C1 (centres undefined)	HNF4A DNA FP 37.2, Rpn11 inh active | Rpn11 inh conf inactive | MMP-2 inh inactive | Thrombin FP inactive
Cc1cccn2c(=O)c3cc(C(N)=S)c(=N)n(CCCN4CCOCC4)c3nc12	Rpn11 inh active, CSN inh 37.5 | Rpn11 inh conf inactive | MMP-2 inh 49.2 | Thrombin FP inactive
O=[N+]([O-])c1ccc(NN=Cc2cccc3ccccc23)cc1	Rpn11 inh active (no result: TPT1 inhibitor) | Rpn11 inh conf inactive | MMP-2 inh inactive | Thrombin FP inactive
CCCCC1=CC2=CC(=O)C(C)(OC(=O)C3CCCC3)C(=O)C2=CO1 (centres undefined)	Rpn11 inh active | Rpn11 inh conf 46 | MMP-2 inh inactive | Thrombin FP inactive
CCN1C[C@@H]2[C@@H]3C(=O)N(C)C(=O)[C@@H]3[C@](C)(C1=O)N2C(=O)c1ccc(Cl)cc1	none (no result: TPT1 inhibitor)
COCCC(=O)N1CCCC(N2CCN(c3ccc(F)cc3)CC2)C1 (centres undefined)	none
Cc1ccc(-c2ccc(S(=O)(=O)N3CC(C)OC(C)C3)cc2)cc1 (centres undefined)	Rpn11 inh active | Rpn11 inh conf inactive | MMP-2 inh inactive | Thrombin FP inactive
Fc1ccc(NC(=S)N2CCOCC2)cc1Cl	none
COc1cc2c(cc1OC)C(c1cc(OC)c(OC)c(OC)c1)C1(O)C(=O)OCC1(O)C2 (centres undefined)	none (no result: TPT1 inhibitor)
CCC(=O)c1ccc(OCC(=O)OC(C)C(=O)NCc2ccc3c(c2)OCO3)cc1 (centres undefined)	none
CCCn1cc([C@@H]2C[C@H]3CN(Cc4cccc(Cl)c4)C(=O)[C@]34CCCN24)c(C)n1	none
COc1ccc(CN2C(=O)C(CC(=O)NC(c3ccccc3)c3ccccc3)CC(C(=O)N(C)C)=C2C)cc1 (centres undefined)	none (no result: TPT1 inhibitor)
Cc1c(OCC(N)=O)ccc2c(-c3ccccc3)cc(=O)oc12	Rpn11 inh active | Rpn11 inh conf 47.3 | MMP-2 inh inactive | Thrombin FP inactive
Cc1ccc(OCc2ccc(C(=O)Nc3cc(C)on3)o2)c([N+](=O)[O-])c1	none
CCOC(=O)C1=C(COC(=O)CCC(=O)c2ccc(C)cc2)NC(=O)NC1C (centres undefined)	none (no result: TPT1 inhibitor)
CC1CCCN(c2ccc([N+](=O)[O-])s2)C1 (centres undefined)	Rpn11 inh active (no result: TPT1 inhibitor) | Rpn11 inh conf inactive | MMP-2 inh inactive | Thrombin FP inactive
COc1ccccc1-c1cc(C(=O)Nc2cc(C)nn2-c2ccccc2)no1	Rpn11 inh active | Rpn11 inh conf 65 | MMP-2 inh inactive | Thrombin FP inactive
COc1cc(/C=C/c2ccc3c(Br)cc(Br)c(O)c3n2)ccc1O	Rpn11 inh active | Rpn11 inh conf inactive | MMP-2 inh inactive | Thrombin FP inactive
Cc1cc(C)c(C)c(S(=O)(=O)N[C@@H](C)C(=O)OCC(=O)NC2CCCC(C)C2C)c1C (some centres undefined)	none (no result: TPT1 inhibitor)
NS(=O)(=O)c1ccc(CCNC(=O)CCc2nc3sc4c(c3c(=O)[nH]2)CCCC4)cc1	Rpn11 inh active | Rpn11 inh conf inactive | MMP-2 inh inactive | Thrombin FP inactive
Nc1ccc(-c2nc3ccccc3o2)cc1	Rpn11 inh active | Rpn11 inh conf inactive | MMP-2 inh inactive | Thrombin FP inactive
NC1=NC(=O)/C(=C/c2cn(CCC(=O)O)nc2-c2ccc(Cl)cc2)S1	Rpn11 inh active | Rpn11 inh conf 46.4 | MMP-2 inh inactive | Thrombin FP inactive
CCC1CCCCN1CCNS(=O)(=O)c1ccc2c(c1)oc(=O)n2C (centres undefined)	none
COc1ccc(-c2[nH]c(-c3ccc(C)cc3)nc2SCC(=O)Nc2nccs2)cc1	HNF4A DNA FP 30.2, Rpn11 inh active | Rpn11 inh conf inactive | MMP-2 inh inactive | Thrombin FP inactive
CCOc1nc2cnccc2n(CC(=O)Nc2ccccc2C(=O)OC)c1=O	Rpn11 inh active | Rpn11 inh conf inactive | MMP-2 inh inactive | Thrombin FP inactive
COC(=O)c1sc(N2C(=O)C(O)=C(C(=O)c3ccc(C)o3)C2c2ccc(F)cc2)nc1C (centres undefined)	TPT1 inhibitor 26, Rpn11 inh active | Rpn11 inh conf inactive | MMP-2 inh inactive | Thrombin FP inactive
COc1ccc(/C=C2\CCCC3C2=NN(C(=O)CSc2ncn[nH]2)C3c2ccc(OC)cc2)cc1 (centres undefined)	Rpn11 inh active | Rpn11 inh conf inactive | MMP-2 inh inactive | Thrombin FP inactive
COc1cc(/C=C/C(=O)O)ccc1O	none

Screening data deposited in PubChem by several laboratories.
